# Experimental data from ChEMBL document CHEMBL1165983, “Regio- and stereospecific synthesis of mono-beta-d-glucuronic acid derivatives of combretastatin A-1” (J Nat Prod, 2010).
# pIC50: −log10 of the molar value.
# What was measured:
# SK-OV-3 = test: Cytotoxicity against human SKOV3 cells by SRB assay; assay type: functional
# NCI-H460 = test: Cytotoxicity against human NCI-H460 cells by SRB assay; assay type: functional
# DU-145 = test: Cytotoxicity against human DU145 cells by SRB assay; assay type: functional
# [1] = Inhibition of bovine brain tubulin assembly after 20 mins; parameters: species or system Bos taurus
# Method in brief: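 Bovine brain tubulin (10 µM) was preincubated with varying compound concentrations in glutamate buffer at 30 °C and then cooled to 0 °C. GTP was added, and the mixtures were warmed to 30 °C in a recording spectrophotometer. Assembly was followed turbidimetrically.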
SMILES,GI50 (SK-OV-3) [nM],GI50 (NCI-H460) [nM],GI50 (DU-145) [nM],pIC50 [1]
COc1ccc(/C=C/c2cc(OC)c(OC)c(OC)c2)c(O[C@@H]2O[C@H](C(=O)O)[C@@H](O)[C@H](O)[C@H]2O)c1O,30000,26000,> 88000,
COc1cc(/C=C\c2ccc(OC)c(O[C@@H]3O[C@H](C(=O)O)[C@@H](O)[C@H](O)[C@H]3O)c2O)cc(OC)c1OC,2100,1800,3300,
COc1cc(/C=C/c2ccc(OC)c(O[C@@H]3O[C@H](C(=O)O)[C@@H](O)[C@H](O)[C@H]3O)c2O)cc(OC)c1OC,> 85000,26000,> 98000,
COc1ccc(/C=C\c2cc(OC)c(OC)c(OC)c2)c(O[C@@H]2O[C@H](C(=O)O)[C@@H](O)[C@H](O)[C@H]2O)c1O,2300,3000,4400,
COc1ccc(/C=C\c2cc(OC)c(OC)c(OC)c2)cc1O [COMBRETASTATIN A4],,,1,
COc1ccc(/C=C\c2cc(OC)c(OC)c(OC)c2)c(O)c1O [COMBRETASTATIN A-1],,46,13,5.96
